For series [1], the system named is platelet function. It counts as in vivo, human. To be noted: 15 minutes post dose. A digest of the protocol: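 Patients with STEMI were given one subcutaneous upper-arm injection before pPCI at 0.075, 0.090 or 0.110 mg/kg. Whole blood in 3.2% citrate was sampled pre-dose and at 15, 30, 45, 60, 90, 120 and 180 min, plus 240 min for cohorts 2–3. It was read on the VerifyNow P2Y12 iso-TRAP channel (3-4 μM iso-TRAP) as percent inhibition.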

For series [2] the following is noted: Phase 1, healthy subjects and stable CAD patients on aspirin; cited from earlier work.
The next series in a line: Safety and tolerability. It is filed as in vivo, human.
Series [3] is classed as in vivo, human. The method in brief: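 STEMI patients in three cohorts received one weight-adjusted subcutaneous injection in the outer upper arm before pPCI, at 0.075, 0.090 or 0.110 mg/kg. Platelet counts were taken pre-dose and at 1, 24 and 72 h post dose. Other blood counts and kidney and liver function analytes were also monitored for tolerability.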
The subject of series [4] is platelet function. To be noted: Phase 1, sc; cited from earlier work.
A short description of series [5]: Whole blood pharmacokinetics of RUC-4 in STEMI patients. The note with it: for maximum blood concentration (Cmax), mean±SD / tmax, median [min-max]: whole blood. It counts as in vivo, human.
Series [6] relates to platelet function. Description: VerifyNow Base channel. It is filed as in vivo, human. The note with it: for Base channel inhibition of platelet function, mean (min-max): 15 minutes post dose. The method in brief: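 STEMI patients received a single subcutaneous dose in the upper arm before pPCI (0.075, 0.090 or 0.110 mg/kg cohorts). Citrated (3.2%) whole blood was drawn pre-dose and at 15–180 min, plus 240 min for cohorts 2–3. It was tested in the VerifyNow P2Y12 cartridge Base channel (20 μM iso-TRAP plus PAR-4 activator) as percent inhibition. Time to 50% return of platelet function was also derived.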

The next series deals with platelet aggregation. The note with it: cited from earlier work.
In series [7] the test system is platelet function. To be noted: cited from earlier work.
The subject of series [8] is platelet function. The note with it: ref Bentur et al (submitted), cited from earlier work.
The mark [9] stands for this setting: even at peak levels of ticagrelor achieved in vivo, ref Bentur et al (submitted).

Entries after “also recorded” stand apart in the source; their conditions may differ. Where two headings read alike, the source gives them in different places. Where only a bound is given, the exact number is not on record here.

This is an account of results in publication PMC9464482 (EuroIntervention : journal of EuroPCR in collaboration with …, 2021).

As to `NCC(=O)Nc1cncc(-c2nn3c(=O)cc(N4CCNCC4)nc3s2)c1` [RUC-4], the figures for the “inhibition of platelet function, iso-TRAP assay, mean (min-max)” value in the series on platelet function [1] (0.075 mg/kg sc), in the series with platelet function [1] (0.090 mg/kg sc) and in the series on platelet function [1] (0.110 mg/kg sc) were 77.5% [65.7%-90.6%], 87.5% [73.8%-93.1%] and 91.7% [76.4%-99.3%], respectively. For the same molecule, the “patients with high-grade (≥77%) inhibition of the VerifyNow iso-TRAP assay” value in the series with platelet function [1] (0.075 mg/kg sc) was 3/8; with platelet function [1] (0.090 mg/kg sc), 7/8; in the series with platelet function [1] (0.110 mg/kg sc) it was 7/8. For the same molecule, the “dose up to which RUC-4 was well tolerated” value in series [2] is on record as “up to 0.075 mg/kg”. The “Number of patients with AEs with fatal outcome/death” value in “Safety and tolerability” (0.075 mg/kg sc) is on record as 0 (0%) n/N (%); in “Safety and tolerability” (0.090 mg/kg sc), 0 (0%) n/N (%); in “Safety and tolerability” (0.110 mg/kg sc), 0 (0%) n/N (%); in the series “Safety and tolerability” (Total, all doses) it was 0 (0%) n/N (%). For the same molecule, in “Safety and tolerability” (Total, all doses), the “AEs of special interest: Injection site bruising” value was 11 (41%) n/N (%). Also, in the series “Safety and tolerability” (Total, all doses), the “AEs of special interest: Injection site reaction” value is listed as 1 (4%) n/N (%). Besides, the “AEs of special interest: Mild access-site bleeding” value in “Safety and tolerability” (Total, all doses) is 6 (22%) n/N (%). Further, in the series “Safety and tolerability” (Total, all doses), the “AEs of special interest: Severe access-site bleeding” value is reported as 2 n/N (%). The “Bleeding according to BARC classification: 1” value in the series “Safety and tolerability” (Total, all doses) is reported as 13 n/N (%). Also, the “most common AEs (injection site bruising, access-site haematoma or bruising) rated as grade 1” value in the series “Safety and tolerability” (safety cohort, all doses) is recorded as 11/16. Besides, the “bruising at the RUC-4 injection site” value in “Safety and tolerability” (safety cohort, all doses, n=27) is listed as 41%. The “vascular access-site haematoma or bruising” value in the series “Safety and tolerability” (safety cohort, all doses, n=27) is listed as 30%. Moreover, the “Haemoglobin (mean, SD)” value in series [3] (24 hours post dose, Cohort 1 (0.075 mg/kg), pre-dose 14.04 (0.95)) is 13.82 (2.15) g/dL; in series [3] (24 hours post dose, Cohort 2 (0.090 mg/kg), pre-dose 13.68 (1.17)), 13.93 (1.46) g/dL; in series [3] (24 hours post dose, Cohort 3 (0.110 mg/kg), pre-dose 14.31 (1.31)), 13.29 (2.11) g/dL; in series [3] (72 hours post dose /discharge, Cohort 1 (0.075 mg/kg), pre-dose 14.04 (0.95)) it was 14.10 (2.13) g/dL; in [3] (72 hours post dose /discharge, Cohort 2 (0.090 mg/kg), pre-dose 13.68 (1.17)), 13.96 (1.14) g/dL; in series [3] (72 hours post dose /discharge, Cohort 3 (0.110 mg/kg), pre-dose 14.31 (1.31)), 13.75 (2.24) g/dL. Further, the “Platelet count (mean, SD)” value in series [3] (24 hours post dose, Cohort 1 (0.075 mg/kg), pre-dose 226.38 (44.59)) is 211.13 (36.22) 109/L; in series [3] (24 hours post dose, Cohort 2 (0.090 mg/kg), pre-dose 294.44 (74.60)), 273.00 (71.72) 109/L; in [3] (24 hours post dose, Cohort 3 (0.110 mg/kg), pre-dose 283.44 (60.85)) it was 238.13 (46.07) 109/L; in [3] (72 hours post dose /discharge, Cohort 1 (0.075 mg/kg), pre-dose 226.38 (44.59)), 214.88 (49.28) 109/L; in series [3] (72 hours post dose /discharge, Cohort 2 (0.090 mg/kg), pre-dose 294.44 (74.60)), 281.67 (79.81) 109/L; in series [3] (72 hours post dose /discharge, Cohort 3 (0.110 mg/kg), pre-dose 283.44 (60.85)), 229.00 (47.76) 109/L. Also, the “changes in blood counts, or in kidney or liver function analytes” value in series [3] (all cohorts) is on record as “no clinically meaningful changes”. For the same molecule, the thrombocytopaenia entry in series [3] (first 72 hours post dose, all patients) is listed as “No thrombocytopaenia; also recorded: None of the patients included in the study developed thrombocytopaenia; also recorded: did not produce thrombocytopaenia”. Also, in the series on platelet function [4], the “return of platelet function” value is reported as “within two hours”. In addition, the “time to high-grade inhibition of platelet function (LTA, 20 μM ADP)” value in the series on platelet function [4] was not above 15 min. Besides, the “time at which maximum whole blood concentrations were reached, mean” value in [5] (post dose, all cohorts) was found to be 20 min. Further, the “maximum blood concentration (Cmax), mean±SD” value in series [5] (0.075 mg/kg sc) stood at 96.7 ± 26.0 ng/mL; in [5] (0.090 mg/kg sc), 152.4 ± 114.0 ng/mL; in series [5] (0.110 mg/kg sc) it was 129.8 ± 23.3 ng/mL. The “tmax, median [min-max]” value in [5] (0.075 mg/kg sc) is 15 [15-16] minutes; in series [5] (0.090 mg/kg sc), 15 [14-45] minutes; in series [5] (0.110 mg/kg sc) it was 15 [13-45] minutes. Also, the “Base channel inhibition of platelet function, mean (min-max)” value in the series with platelet function [6] (0.075 mg/kg sc) is on record as 86.0% (74.2%-97.7%); with platelet function [6] (0.090 mg/kg sc), 92.3% (86.8%-97.1%); in the series on platelet function [6] (0.110 mg/kg sc) it was 93.0% (81.9%-98.6%). For the same molecule, the “inhibition of the Base channel assay, on average” value in the series with platelet function [6] (within 15 minutes, sc, all cohorts) is “more than 90%”.
`CCCCOC(=O)N1CCN(C(=O)[C@H](CP(=O)(O)O)NC(=O)c2cc(N3CC[C@H](OC)C3)nc(-c3ccccc3)n2)CC1` [Selatogrel, selatogrel]: the “effect on the VerifyNow P2Y12 assay” value with platelet aggregation (single sc dose prior to PCI, patients with MI) is listed as “inhibited”. Moreover, the duration of effects result with platelet aggregation (single sc dose) is reported as “at least eight hours”.
With `CC(=O)Oc1ccccc1C(=O)O` [aspirin], the “effect on the Base channel assay” value in the series on platelet function [7] (setting [9]) was “not affected”. Moreover, the “effect on the iso-TRAP assay” value in the series with platelet function [8] (Supplementary Appendix 2) is on record as “not affected”.
`CC(=O)Oc1cc2c(s1)CCN(C(C(=O)C1CC1)c1ccccc1F)C2` (centres unmarked) [prasugrel]: the “effect on the Base channel assay” value in the series on platelet function [7] (doses that cause near-complete inhibition of the P2Y12 assay) is listed as “do not inhibit”.
Consider `CCCSc1nc(N[C@@H]2C[C@H]2c2ccc(F)c(F)c2)c2nnn([C@@H]3C[C@H](OCCO)[C@@H](O)[C@H]3O)c2n1` [ticagrelor], for which, in the series on platelet function [7] (setting [9]), the “effect on the Base channel assay” value was “not affected”. In addition, the “inhibition of the iso-TRAP assay” value in the series on platelet function [8] (at peak levels of ticagrelor achieved in vivo) is “about 20%”.
